Assay results as given in ChEMBL document CHEMBL1144296, “3,4-Dihydro-2H-benzoxazinones are 5-HT(1A) receptor antagonists with potent 5-HT reuptake inhibitory activity” (Bioorg Med Chem Lett, 2005).
pKi: −log10 of the molar value.

Key:
[1] = target: T1, 5-hydroxytryptamine receptor 1A (Homo sapiens) (UniProt P08908); experiment: Mean intrinsic activity was measured for the human 5-hydroxytryptamine 1A receptor; n=3
T1 sequence (whole entry): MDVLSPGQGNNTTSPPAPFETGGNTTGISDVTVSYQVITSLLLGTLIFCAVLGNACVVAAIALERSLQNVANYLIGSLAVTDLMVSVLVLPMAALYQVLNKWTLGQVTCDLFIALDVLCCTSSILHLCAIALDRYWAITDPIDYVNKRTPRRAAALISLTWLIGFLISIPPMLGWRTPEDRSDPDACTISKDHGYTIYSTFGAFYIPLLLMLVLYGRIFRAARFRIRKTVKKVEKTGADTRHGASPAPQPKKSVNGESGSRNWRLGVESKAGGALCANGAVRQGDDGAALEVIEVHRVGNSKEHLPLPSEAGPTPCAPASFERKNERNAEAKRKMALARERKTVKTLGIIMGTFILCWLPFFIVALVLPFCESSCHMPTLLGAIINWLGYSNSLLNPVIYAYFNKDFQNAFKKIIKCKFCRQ
In short: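 [35S]-GTPγS binding in HEK293 cells expressing the human 5-HT1A receptor. Intrinsic activity is the mean of three experiments, each within 0.1 of the mean.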

[2] = target: T2, 5-hydroxytryptamine receptor 1A (Homo sapiens, UniProt P08908); experiment: Mean negative logarithim of binding affinity was measured for the human 5-hydroxytryptamine 1A receptor; n>/=3
T2 sequence (P08908 whole entry): T1 sequence (whole entry)

[3] = target: Sodium-dependent serotonin transporter (Rattus norvegicus, UniProt P31652); experiment: Mean negative logarithim of binding affinity was measured for the rat serotonin transporter; n>/=3
[4] = target: Beta-2 adrenergic receptor (Homo sapiens, UniProt P07550); experiment: Binding affinity for human beta-2 adrenergic receptor by displacing [125I]iodocyanopindolol expressed in hamster CHO cells; type: cell-based
Sequence of Beta-2 adrenergic receptor (P07550 whole entry): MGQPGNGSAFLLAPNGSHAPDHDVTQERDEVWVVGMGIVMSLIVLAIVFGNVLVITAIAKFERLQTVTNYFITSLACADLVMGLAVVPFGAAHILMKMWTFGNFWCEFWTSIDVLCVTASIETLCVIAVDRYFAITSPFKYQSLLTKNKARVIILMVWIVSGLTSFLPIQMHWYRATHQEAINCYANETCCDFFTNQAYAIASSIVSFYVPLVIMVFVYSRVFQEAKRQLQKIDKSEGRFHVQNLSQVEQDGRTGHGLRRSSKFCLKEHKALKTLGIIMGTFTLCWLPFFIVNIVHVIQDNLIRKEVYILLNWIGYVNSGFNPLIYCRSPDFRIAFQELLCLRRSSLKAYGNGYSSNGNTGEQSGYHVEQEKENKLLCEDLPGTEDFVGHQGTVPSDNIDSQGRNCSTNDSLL

Sequence of Sodium-dependent serotonin transporter (P31652 whole entry): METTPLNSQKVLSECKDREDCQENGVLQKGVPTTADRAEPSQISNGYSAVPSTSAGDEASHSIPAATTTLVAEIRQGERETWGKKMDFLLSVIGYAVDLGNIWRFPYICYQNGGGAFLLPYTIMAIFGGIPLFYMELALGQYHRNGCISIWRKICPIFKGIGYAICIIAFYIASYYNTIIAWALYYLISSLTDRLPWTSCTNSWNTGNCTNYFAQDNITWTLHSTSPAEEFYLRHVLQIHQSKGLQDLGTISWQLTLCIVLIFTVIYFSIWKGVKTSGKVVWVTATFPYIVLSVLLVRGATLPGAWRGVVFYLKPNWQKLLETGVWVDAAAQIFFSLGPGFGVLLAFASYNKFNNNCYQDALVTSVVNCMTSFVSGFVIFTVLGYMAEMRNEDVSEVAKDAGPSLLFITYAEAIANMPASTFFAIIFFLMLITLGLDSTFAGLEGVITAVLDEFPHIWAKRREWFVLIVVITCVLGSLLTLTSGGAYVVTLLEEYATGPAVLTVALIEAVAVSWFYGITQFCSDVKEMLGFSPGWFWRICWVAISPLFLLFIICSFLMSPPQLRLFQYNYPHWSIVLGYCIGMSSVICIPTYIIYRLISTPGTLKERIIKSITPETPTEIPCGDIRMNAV

Row | IA [1] | pKi [2] | pKi [3] | SMILES | pKi [4]
1 | 0.1 | 7.90 | 7.50 | O=C1COc2ccc(OC3CCN(CCOc4cccc5ncccc45)CC3)cc2N1 | 
2 | 0.5 | 8.20 | 7.40 | O=C1COc2ccc(OC3CCN(CCOc4cccc5cccnc45)CC3)cc2N1 | 
3 | 0.2 |  |  | Cc1ccc2c(OCCN3CCC(Cc4ccc5c(c4)NC(=O)CO5)CC3)cccc2n1 | 
4 | 0.3 | 8.80 | 7.10 | O=C1COc2ccc(OCC3CCCN(CCOc4cccc5ncccc45)C3)cc2N1 (stereo not given) | 
5 | 0.3 | 8.80 | 8.10 | N#Cc1cc2c(OCCN3CCC(Oc4ccc5c(c4)NC(=O)CO5)CC3)cccc2[nH]1 | 
6 | 0.4 | 8.60 | 7.00 | O=C1COc2ccc(OC3CCN(CCOc4cccc5ccccc45)CC3)cc2N1 | 
7 | 0.2 | 8.90 | 8.20 | O=C1COc2ccc(CC3CCN(CCOc4cccc5ncccc45)CC3)cc2N1 | 
8 | 0.8 | 8.10 | 7.30 | O=C1COc2ccc(OC3CCN(CCOc4nccc5ccccc45)CC3)cc2N1 | 
9 |  | 7.00 |  | O=C1COc2ccc(OC3CCN(CCOc4ccnc5ccccc45)CC3)cc2N1 | 
10 | 0.3 | 8.90 | 7.30 | O=C1COc2ccc(OCC3CCN(CCOc4cccc5ncccc45)C3)cc2N1 (stereo not given) | 
11 | 0.2 | 8.00 | 7.50 | O=C1COc2ccc(CN3CCN(CCOc4cccc5ncccc45)CC3)cc2N1 | 
12 | 0.2 | 8.40 | 8.30 | O=C1COc2ccc(OC3CCN(CCOc4cccc5[nH]ccc45)CC3)cc2N1 | 

Row | SMILES | IA [1] | pKi [2] | pKi [3] | pKi [4]
13 | CC(COc1ccc2c(c1)NC(=O)CO2)NCC(O)COc1cccc2[nH]ccc12 (stereo in doubt; 1) [listing 1 of 2 here] |  |  | 7.30 | 
14 | CC(COc1ccc2c(c1)NC(=O)CO2)NCC(O)COc1cccc2[nH]ccc12 (stereo in doubt; 1b) | 0.3 |  |  | 
15 | CC(COc1ccc2c(c1)NC(=O)CO2)NCC(O)COc1cccc2[nH]ccc12 (stereo in doubt; 1) [listing 2 of 2 here] | 0.3 |  |  | 
16 | CC(COc1ccc2c(c1)NC(=O)CO2)NCC(O)COc1cccc2[nH]ccc12 (stereo in doubt; 1d) [listing 1 of 2 here] |  |  | 6.50 | 
17 | CC(COc1ccc2c(c1)NC(=O)CO2)NCC(O)COc1cccc2[nH]ccc12 (stereo in doubt; 1a) [listing 1 of 2 here] |  |  | 6.90 | 
18 | CC(COc1ccc2c(c1)NC(=O)CO2)NCC(O)COc1cccc2[nH]ccc12 (stereo in doubt; 1c) [listing 1 of 2 here] | 0.3 |  |  | 
19 | CC(COc1ccc2c(c1)NC(=O)CO2)NCC(O)COc1cccc2[nH]ccc12 (stereo in doubt; 1c) [listing 2 of 2 here] |  |  | 7.00 | 
20 | CC(COc1ccc2c(c1)NC(=O)CO2)NCC(O)COc1cccc2[nH]ccc12 (stereo in doubt; 1a) [listing 2 of 2 here] | 0.4 |  |  | 
21 | O=C1COc2ccc(OCCNCCCOc3cccc4[nH]ccc34)cc2N1 | 0.6 | 8.80 | 7.10 | 6.00
22 | CC(COc1ccc2c(c1)NC(=O)CO2)NCC(O)COc1cccc2[nH]ccc12 (stereo in doubt; 1d) [listing 2 of 2 here] | 0.2 |  |  | 
